Experimental data published in ChEMBL document CHEMBL4152209, “Synthesis of 7β-hydroxy-8-ketone opioid derivatives with antagonist activity at mu- and delta-opioid receptors” (Eur J Med Chem, 2018).
Calls of active or inactive are those of the source. The calls are words filed in the database; no cut-off is given here.

Columns and labels:
[1] = biological target: Kappa-type opioid receptor (Homo sapiens) (UniProt P41145); details: at 10 µM
Mu-type opioid receptor [2] = biological target: T1, Mu-type opioid receptor (Homo sapiens, UniProt P35372); details: at 1 µM
Mu-type opioid receptor [3] = biological target: T1, Mu-type opioid receptor; details: at 10 µM
[4] = biological target: Kappa-type opioid receptor (Homo sapiens) (UniProt P41145); details: at 1 µM
[5] = biological target: T2, Delta-type opioid receptor (Homo sapiens, UniProt P41143); test: Displacement of [3H]diprenorphine from human DOR expressed in African green monkey COS1 cell membranes at 10 uM incubated for 1 hr by scintillation counting method
[6] = biological target: T2, Delta-type opioid receptor; test: Displacement of [3H]diprenorphine from human DOR expressed in African green monkey COS1 cell membranes at 1 uM incubated for 1 hr by scintillation counting method
Mu-type opioid receptor [7] = biological target: T1, Mu-type opioid receptor; test: Antagonist activity at human MOR expressed in African green monkey COS1 cell membranes assessed as inhibition of DAMGO-induced [35S]GTPgS binding at 20 uM by scintillation counting method; type: functional
In short: (§1)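 Antagonism in [35S]GTPγS binding used 5 µg of hMOR or hDOR transfected-cell membranes, 1 h at 23 °C, in Tris-HCl pH 7.3 with MgCl₂, NaCl, EDTA, 30 µM GDP and 0.2 nM [35S]GTPγS. Test ligands at 20 or 50 µM were co-incubated with DAMGO (1 µM, MOR) or SNC80 (DOR). Read by filtration and scintillation; n=3 in triplicate.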

Mu-type opioid receptor [8] = biological target: T1, Mu-type opioid receptor; test: Antagonist activity at human MOR expressed in African green monkey COS1 cell membranes assessed as inhibition of DAMGO-induced [35S]GTPgS binding at 50 uM by scintillation counting method; type: functional
In short: as §1

HEK293 = test: Toxicity in HEK293 cells assessed as reduction in cell viability at <100 uM incubated for 24 hrs by cell-titer Glo reagent based assay; details: human, hek293, 24 h
In short: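 HEK-293 cells, 9000 per well, were switched to Opti-MEM and exposed to compound (0.1–100 µM) for 24 h. Viability was read as lysate ATP by CellTiter-Glo luminescence.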

[9] = biological target: T2, Delta-type opioid receptor; test: Displacement of [3H]diprenorphine from human DOR expressed in African green monkey COS1 cell membranes incubated for 1 hr by scintillation counting method
In short: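 hDOR membranes from stably transfected cells, diluted in 50 mM Tris-HCl pH 7.4 with 1 mM EDTA, were incubated with 1 nM [3H]diprenorphine (KD 1.1 nM; Bmax 4.7 pmol/mg) and competitor (1 × 10⁻⁷ to 5 × 10⁻⁵ M) for 1 h at 23 °C. Samples were then filtered on PEI-soaked GF/B and counted by scintillation. Ki was derived from KD; three experiments in triplicate.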

[10] = biological target: T2, Delta-type opioid receptor; test: Agonist activity at human DOR expressed in African green monkey COS1 cell membranes assessed as stimulation of [35S]GTPgS binding at 20 uM by scintillation counting method; type: functional
In short: (§2)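 Membranes (5 µg) from stably transfected cells expressing hMOR or hDOR were incubated 1 h at 23 °C in 50 mM Tris-HCl pH 7.3 with 5 mM MgCl₂, 100 mM NaCl, 1 mM EDTA, 30 µM GDP and 0.2 nM [35S]GTPγS. Reference opioids were used at 1 or 10 µM and test ligands at 20 or 50 µM. Nonspecific binding was taken with 10 µM GTP. Samples were filtered and counted; three experiments in triplicate.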

[11] = biological target: T2, Delta-type opioid receptor; test: Antagonist activity at human DOR expressed in African green monkey COS1 cell membranes assessed as inhibition of SNC80-induced [35S]GTPgS binding at 50 uM by scintillation counting method; type: functional
In short: as §1

Mu-type opioid receptor [12] = biological target: T1, Mu-type opioid receptor; test: Displacement of [3H]diprenorphine from human MOR expressed in African green monkey COS1 cell membranes incubated for 1 hr by scintillation counting method
[13] = biological target: T2, Delta-type opioid receptor; test: Agonist activity at human DOR expressed in African green monkey COS1 cell membranes assessed as stimulation of [35S]GTPgS binding at 50 uM by scintillation counting method; type: functional
In short: as §2

T1 sequence (P35372 whole entry): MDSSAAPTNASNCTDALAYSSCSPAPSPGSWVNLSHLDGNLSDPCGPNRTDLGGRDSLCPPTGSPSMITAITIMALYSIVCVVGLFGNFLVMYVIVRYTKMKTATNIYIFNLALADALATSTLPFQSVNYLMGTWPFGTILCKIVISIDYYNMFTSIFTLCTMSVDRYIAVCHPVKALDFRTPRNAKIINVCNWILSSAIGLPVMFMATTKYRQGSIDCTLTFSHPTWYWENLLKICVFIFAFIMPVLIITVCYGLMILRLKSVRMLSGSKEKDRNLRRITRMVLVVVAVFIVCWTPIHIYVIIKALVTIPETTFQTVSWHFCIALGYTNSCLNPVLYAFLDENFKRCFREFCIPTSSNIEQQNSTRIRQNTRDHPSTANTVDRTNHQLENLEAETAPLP
Kappa-type opioid receptor (Homo sapiens), sequence (P41145 whole entry): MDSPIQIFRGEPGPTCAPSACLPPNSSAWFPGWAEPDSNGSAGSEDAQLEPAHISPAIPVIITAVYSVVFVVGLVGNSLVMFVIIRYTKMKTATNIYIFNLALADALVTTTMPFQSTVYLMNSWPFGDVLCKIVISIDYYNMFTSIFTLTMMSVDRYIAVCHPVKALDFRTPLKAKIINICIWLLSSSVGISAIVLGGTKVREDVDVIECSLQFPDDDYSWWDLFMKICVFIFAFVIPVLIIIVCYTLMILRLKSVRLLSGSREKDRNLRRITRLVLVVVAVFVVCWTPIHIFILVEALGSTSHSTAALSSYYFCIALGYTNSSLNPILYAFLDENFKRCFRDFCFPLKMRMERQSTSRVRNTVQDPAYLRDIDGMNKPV
T2 sequence (P41143 whole entry): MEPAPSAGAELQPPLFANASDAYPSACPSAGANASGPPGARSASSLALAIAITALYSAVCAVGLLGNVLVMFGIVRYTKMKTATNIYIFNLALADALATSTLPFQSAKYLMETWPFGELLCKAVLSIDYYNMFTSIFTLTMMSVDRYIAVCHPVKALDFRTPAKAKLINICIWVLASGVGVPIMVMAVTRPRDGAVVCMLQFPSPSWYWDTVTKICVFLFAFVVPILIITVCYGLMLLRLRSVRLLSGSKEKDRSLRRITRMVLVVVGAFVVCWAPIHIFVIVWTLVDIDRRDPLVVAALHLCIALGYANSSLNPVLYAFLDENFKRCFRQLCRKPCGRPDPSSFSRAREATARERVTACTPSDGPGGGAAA

| Structure (SMILES) | inhibition [1] | inhibition (Mu-type opioid receptor [2]) | inhibition (Mu-type opioid receptor [3]) | inhibition [4] | inhibition [5] | inhibition [6] | inhibition (Mu-type opioid receptor [7]) | inhibition (Mu-type opioid receptor [8]) | Activity (HEK293) | Ki [9] | Activity [10] | inhibition [11] | Ki (Mu-type opioid receptor [12]) | Activity [13] |
| --- | --- | --- | --- | --- | --- | --- | --- | --- | --- | --- | --- | --- | --- | --- |
| COC(=O)N1CC[C@]23c4c5ccc(OC)c4O[C@H]2[C@@H](OC)C=C[C@H]3[C@H]1C5 | 2% | 3% | 11% | 6% | 10% | 2% |  |  |  |  |  |  |  |  |
| COC(=O)N1CC[C@]23c4c5ccc(OC(C)=O)c4O[C@H]2[C@@H](OC(C)=O)C=C[C@H]3[C@H]1C5 | 1% | 1% | 3% | 0% | 9% | 1% |  |  |  |  |  |  |  |  |
| COC(=O)N1CC[C@]23c4c5ccc(O)c4O[C@H]2[C@@H](O)C=C[C@H]3[C@H]1C5 | 27% | 16% | 58% | 7% | 59% | 21% | Active | Active | Non-Toxic | 1690 to 2630 nM | inactive | Active | 814 to 1720 nM | inactive |
| COC(=O)N1CC[C@]23c4c5ccc(O)c4O[C@H]2[C@@H](O)[C@H](O)C(=O)[C@H]3[C@H]1C5 | 21% | 8% | 48% | 6% | 63% | 24% | Active | Active | Non-Toxic | 1130 to 1830 nM | inactive | Active | 1080 to 2580 nM | inactive |
| CN1CC[C@]23c4c5ccc(O)c4O[C@H]2[C@@H](O)C=C[C@H]3[C@H]1C5 |  |  |  |  | 63% | 31% |  |  |  |  | Active |  |  | Active |
| C[C@@H](NC(=O)[C@@H](N)Cc1ccc(O)cc1)C(=O)NCC(=O)N(C)[C@@H](Cc1ccccc1)C(=O)NCCO |  | 67% | 85% |  |  |  |  |  |  |  |  |  |  |  |
| COC(=O)N1CC[C@]23c4c5ccc(OC)c4O[C@H]2[C@@H](OC)[C@H](O)C(=O)[C@H]3[C@H]1C5 | 0% | 5% | 5% | 5% | 19% | 5% |  |  | Non-Toxic |  |  |  |  |  |
| Oc1ccc2c3c1O[C@H]1c4[nH]c5ccccc5c4C[C@@]4(O)[C@@H](C2)N(CC2CC2)CC[C@]314 |  |  |  |  | 94% | 94% |  |  |  |  |  |  |  |  |
| COC(=O)N1CC[C@]23c4c5ccc(OC(C)=O)c4O[C@H]2[C@@H](OC(C)=O)[C@H](O)C(=O)[C@H]3[C@H]1C5 | 8% | 7% | 9% | 4% | 51% | 22% |  |  | Non-Toxic |  |  |  |  |  |
